≈ marks a conversion by molar mass, not a printed value. Calls of active or inactive are those of the source. How the calls were made is not given here.
Columns and labels:
Pichia kudriavzevii = test: Antifungal activity against Candida krusei assessed as growth inhibition; type: functional, organism-based
KB = test: Cytotoxicity against human KB cells assessed as cell viability after 48 hrs by neutral red uptake assay; type: cell-based
In short: (§1)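 Neutral red uptake assay on human cancer lines (SK-MEL, KB, BT-549, SK-OV-3) and noncancerous mammalian cells (VERO, LLC-PK1). Highest tested concentration was 10 µg/mL.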

Aspergillus fumigatus = test: Antifungal activity against Aspergillus fumigatus assessed as growth inhibition; type: functional, organism-based
SK-MEL = test: Cytotoxicity against human SK-MEL cells assessed as cell viability after 48 hrs by neutral red uptake assay; type: cell-based; in short: as §1
[1] = Selectivity index, ratio of cytotoxicity against human SK-MEL cells to IC50 for Cryptococcus neoformans ATCC 90113; type: toxicity, cell-based; settings: read-out: Selectivity Index
Cryptococcus neoformans = test: Antifungal activity against Cryptococcus neoformans ATCC 90113 assessed as growth inhibition after 70-74 hrs by CLSI method; type: functional, organism-based; settings: Cryptococcus neoformans, ATCC 90113; for IC50: read-out: IC50
[2] = Selectivity index, ratio of cytotoxicity against human KB cells to IC50 for Cryptococcus neoformans ATCC 90113; type: toxicity, cell-based; settings: read-out: Selectivity Index
Escherichia coli = test: Antibacterial activity against Escherichia coli ATCC 35218 assessed as growth inhibition after 16-20 hrs by CLSI method; type: functional, organism-based
SK-OV-3 = test: Cytotoxicity against human SKOV3 cells assessed as cell viability after 48 hrs by neutral red uptake assay; type: cell-based; settings: sk-ov-3, 48 h; in short: as §1
[3] = Selectivity index, ratio of cytotoxicity against african green monkey Vero cells to IC50 for Cryptococcus neoformans ATCC 90113; type: toxicity, cell-based; settings: read-out: Selectivity Index
Vero = test: Cytotoxicity against african green monkey Vero cells assessed as cell viability after 48 hrs by neutral red uptake assay; type: cell-based; settings: chlorocebus sabaeus; in short: as §1
[4] = Selectivity index, ratio of cytotoxicity against pig LLC-PK1 cells to IC50 for Cryptococcus neoformans ATCC 90113; type: toxicity, cell-based; settings: read-out: Selectivity Index
Candida albicans = test: Antifungal activity against Candida albicans assessed as growth inhibition; type: functional, organism-based
BT-549 = test: Cytotoxicity against human BT549 cells assessed as cell viability after 48 hrs by neutral red uptake assay; type: cell-based; settings: bt-549, 48 h; in short: as §1
[5] = Selectivity index, ratio of cytotoxicity against human SKOV3 cells to IC50 for Cryptococcus neoformans ATCC 90113; type: toxicity, cell-based, SK-OV-3; settings: read-out: Selectivity Index
Nakaseomyces glabratus = test: Antifungal activity against Candida glabrata assessed as growth inhibition; type: functional, organism-based
[6] = Selectivity index, ratio of cytotoxicity against human BT549 cells to IC50 for Cryptococcus neoformans ATCC 90113; type: toxicity, cell-based, BT-549; settings: read-out: Selectivity Index
LLC-PK1 = test: Cytotoxicity against pig LLC-PK1 cells assessed as cell viability after 48 hrs by neutral red uptake assay; type: cell-based, Sus scrofa; settings: llc-pk1, 48 h; in short: as §1

SMILES	growth inhibition (GI) (Pichia kudriavzevii)	Activity (KB)	growth inhibition (GI) (Aspergillus fumigatus)	Activity (SK-MEL)	selectivity ratio [1]	MFC (Cryptococcus neoformans)	MIC (Cryptococcus neoformans)	IC50 (Cryptococcus neoformans)	selectivity ratio [2]	growth inhibition (GI) (Escherichia coli)	Activity (SK-OV-3)	selectivity ratio [3]	Activity (Vero)	selectivity ratio [4]	growth inhibition (GI) (Candida albicans)	Activity (BT-549)	selectivity ratio [5]	growth inhibition (GI) (Nakaseomyces glabratus)	selectivity ratio [6]	Activity (LLC-PK1)
Cc1ccc(-c2nc(C[C@H](N)C(=O)N[C@@H](CCCNC(=N)N)C(=O)NCc3ccccc3)c[nH]2)cc1	inactive	> 10 µg/mL	inactive	> 10 µg/mL	> 4.7	2.5 µg/mL (≈ 5.1 µM)	2.5 µg/mL (≈ 5.1 µM)	2.11 µg/mL (≈ 4.3 µM)	> 4.7	inactive	> 10 µg/mL	> 4.7	> 10 µg/mL	> 4.7	inactive	> 10 µg/mL	> 4.7	inactive	> 4.7	> 10 µg/mL
COC(=O)[C@H](CCCNC(=N)N)NC(=O)[C@H](Cc1c[nH]c(-c2cccc3ccccc23)n1)NC(=O)OC(C)(C)C	inactive	> 10 µg/mL	inactive	> 10 µg/mL	> 8	2.5 µg/mL (≈ 4.53 µM)	2.5 µg/mL (≈ 4.53 µM)	1.25 µg/mL (≈ 2.27 µM)	> 8	inactive	> 10 µg/mL	> 8	> 10 µg/mL	> 8	inactive	> 10 µg/mL	> 8	inactive	> 8	> 10 µg/mL
N=C(N)NCCC[C@H](NC(=O)[C@@H](N)Cc1c[nH]c(-c2cccc3ccccc23)n1)C(=O)NCc1ccccc1	inactive	> 10 µg/mL	inactive	> 10 µg/mL	> 16.1	1.25 µg/mL (≈ 2.37 µM)	1.25 µg/mL (≈ 2.37 µM)	0.62 µg/mL (≈ 1.18 µM)	> 16.1	inactive	> 10 µg/mL	> 16.1	> 10 µg/mL	> 16.1	inactive	> 10 µg/mL	> 16.1	inactive	> 16.1	> 10 µg/mL
CC(C)(C)OC(=O)N[C@@H](Cc1c[nH]c(-c2ccccc2)n1)C(=O)N[C@@H](CCCNC(=N)N)C(=O)NCc1ccccc1	inactive	> 10 µg/mL	inactive	> 10 µg/mL	> 3.9	5 µg/mL (≈ 8.67 µM)	5 µg/mL (≈ 8.67 µM)	2.56 µg/mL (≈ 4.44 µM)	> 3.9	inactive	> 10 µg/mL	> 3.9	> 10 µg/mL	> 3.9	inactive	> 10 µg/mL	> 3.9	inactive	> 3.9	> 10 µg/mL
COC(=O)[C@H](Cc1c[nH]c(-c2ccc(-c3ccccc3)cc2)n1)NC(=O)[C@@H](N)Cc1c[nH]c2ccccc12	inactive	> 10 µg/mL	inactive	> 10 µg/mL	> 2.6	20 µg/mL (≈ 39.4 µM)	10 µg/mL (≈ 19.7 µM)	3.82 µg/mL (≈ 7.53 µM)	> 2.6	inactive	> 10 µg/mL	> 2.6	> 10 µg/mL	> 2.6	inactive	> 10 µg/mL	> 2.6	inactive	> 2.6	> 10 µg/mL
Cc1ccc(-c2nc(C[C@H](NC(=O)[C@@H](N)Cc3c[nH]c4ccccc34)C(=O)NCc3ccccc3)c[nH]2)cc1	inactive	> 10 µg/mL	inactive	> 10 µg/mL	> 1.3	–	20 µg/mL (≈ 38.4 µM)	7.84 µg/mL (≈ 15.1 µM)	> 1.3	inactive	> 10 µg/mL	> 1.3	> 10 µg/mL	> 1.3	inactive	> 10 µg/mL	> 1.3	inactive	> 1.3	> 10 µg/mL
COC(=O)[C@H](Cc1c[nH]c(-c2ccccc2)n1)NC(=O)[C@@H](N)Cc1c[nH]c2ccccc12	inactive	> 10 µg/mL	inactive	> 10 µg/mL	> 1.3	20 µg/mL (≈ 46.4 µM)	20 µg/mL (≈ 46.4 µM)	7.97 µg/mL (≈ 18.5 µM)	> 1.3	inactive	> 10 µg/mL	> 1.3	> 10 µg/mL	> 1.3	inactive	> 10 µg/mL	> 1.3	inactive	> 1.3	> 10 µg/mL
Cc1ccc(-c2nc(C[C@H](NC(=O)OC(C)(C)C)C(=O)N[C@@H](CCCNC(=N)N)C(=O)NCc3ccccc3)c[nH]2)cc1	inactive	> 10 µg/mL	inactive	> 10 µg/mL	> 1.7	10 µg/mL (≈ 16.9 µM)	10 µg/mL (≈ 16.9 µM)	6.04 µg/mL (≈ 10.2 µM)	> 1.7	inactive	> 10 µg/mL	> 1.7	> 10 µg/mL	> 1.7	inactive	> 10 µg/mL	> 1.7	inactive	> 1.7	> 10 µg/mL
COC(=O)[C@H](CCCNC(=N)N)NC(=O)[C@@H](N)Cc1c[nH]c(-c2cccc3ccccc23)n1	inactive	> 10 µg/mL	inactive	> 10 µg/mL	> 7.3	2.5 µg/mL (≈ 5.54 µM)	2.5 µg/mL (≈ 5.54 µM)	1.38 µg/mL (≈ 3.06 µM)	> 7.3	inactive	> 10 µg/mL	> 7.3	> 10 µg/mL	> 7.3	inactive	> 10 µg/mL	> 7.3	inactive	> 7.3	> 10 µg/mL

From ChEMBL document CHEMBL3132745, “Synthesis and Antimicrobial Activities of His(2-aryl)-Arg and Trp-His(2-aryl) Classes of Dipeptidomimetics” (Medchemcomm, 2014)
